Reference: ChEMBL document CHEMBL3792341, “Substituted quinazolinones as kinase inhibitors endowed with anti-fibrotic properties” (Eur J Med Chem, 2016)
The source made the active and inactive calls. No cut-off for these calls is given here.

Tests used:
[1] = tested on: HSC; experiment: Antiproliferative activity against VEGF induced human HSC cells at 1 uM after 72 hrs by carboxyfluorescein diacetate succinimidyl ester dye-based FACS flow cytometric method; type: functional, cell-based
Summary of the method: (§1)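 Primary human HSCs (from collagenase/pronase digests of non-pathological liver, Percoll gradient) or ISEMFs (from collagenase-digested gut biopsies, CD90-checked) were CFSE-loaded for 10 min at 37 °C in PBS with 0.1% BSA. Loading was quenched with 5 volumes of ice-cold medium. After 16 h, cells were washed and given compound plus 1 ng/ml VEGF for 72 h. Read-out was dye partitioning by flow cytometry, as % CFSE-positive cells. Duplicate per cell batch; mean ± SE.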

[2] = Cytotoxicity against crohn's disease patient isolated ISEMF assessed as cell viability at 1 uM after 72 hrs by MTT assay; settings: human
Summary of the method: (§2)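 MTT viability in primary human HSCs or ISEMFs seeded at 2 × 10³ cells/well. Cells were exposed to compound for 72 h, then to MTT 0.50 mg/ml for 4 h. Viability is expressed as % of the respective untreated cells. Triplicate per isolated cell batch.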

[3] = species on record: Homo sapiens; experiment: Inhibition of human PI3K using phosphatidylinositol 4,5-diphosphate as substrate at 1 uM measured after 20 mins at 30 degC by liquid scintillation counting method in presence of [gamma-32P]-ATP
[4] = Reduction of FN1 mRNA expression in human HSC cells at 1 uM by RT-PCR analysis; type: functional, cell-based
Summary of the method: (§3)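 HSCs or ISEMFs were treated with compound for 24 h. Total RNA was extracted and DNase I-treated, then used for quantitative PCR of the target transcript. Values were normalized to 18S rRNA and relative change was calculated by the ΔΔCT method. Triplicate per isolated cell batch.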

[5] = species on record: Homo sapiens; experiment: Antiproliferative activity against VEGF induced healthy human ISEMF at 1 uM after 72 hrs by carboxyfluorescein diacetate succinimidyl ester dye-based FACS flow cytometric method; type: functional; summary of the method: as §1
[6] = biological target: T1, MAP kinase p38 (Homo sapiens) (UniProt O15264+Q15759+Q16539+P53778); experiment: Inhibition of p38 MAPK phosphorylation in crohn's disease patient isolated ISEMF at 1 uM after 4 hrs by western blotting analysis
Summary of the method: (§4)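 Primary human cells were treated with compound for 4 h. Lysates were made in RIPA buffer with phosphatase and protease inhibitors and cleared by centrifugation. Proteins were run on 10% SDS-PAGE and blotted to nitrocellulose. Blots were probed for phospho-p38 MAPK with an HRP secondary and ECL detection, then reprobed for total p38 MAPK as loading control. Duplicate experiments.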

[7] = Cytotoxicity against healthy human ISEMF assessed as cell viability at 1 uM after 72 hrs by MTT assay; summary of the method: as §2
[8] = biological target: Proto-oncogene tyrosine-protein kinase Src (Homo sapiens) (UniProt P12931); experiment: Inhibition of human Src using myelin basic protein as substrate at 1 uM measured after 20 mins at 30 degC by liquid scintillation counting method in presence of [gamma-32P]-ATP
[9] = biological target: Platelet-derived growth factor receptor beta (Homo sapiens) (UniProt P09619); experiment: Inhibition of human PDGFR-beta at 1 uM measured after 20 mins at 30 degC by liquid scintillation counting method in presence of [gamma-32P]-ATP
[10] = biological target: Tyrosine-protein kinase ABL1 (Homo sapiens) (UniProt P00519); experiment: Inhibition of human Abl1 using myelin basic protein as substrate at 1 uM measured after 20 mins at 30 degC by liquid scintillation counting method in presence of [gamma-32P]-ATP
[11] = biological target: Serine/threonine-protein kinase mTOR (Homo sapiens) (UniProt P42345); experiment: Inhibition of human mTOR using PHAS-1 as substrate at 1 uM measured after 20 mins at 30 degC by liquid scintillation counting method in presence of [gamma-32P]-ATP
[12] = Reduction of FN1 mRNA expression in healthy human ISEMF at 1 uM by RT-PCR analysis; type: functional; summary of the method: as §3
[13] = species on record: Homo sapiens; experiment: Antiproliferative activity against VEGF induced crohn's disease patient isolated ISEMF at 1 uM after 72 hrs by carboxyfluorescein diacetate succinimidyl ester dye-based FACS flow cytometric method; type: functional; summary of the method: as §1
[14] = biological target: Fibroblast growth factor receptor 1 (Homo sapiens) (UniProt P11362); experiment: Inhibition of human FGFR1 using myelin basic protein as substrate at 1 uM measured after 20 mins at 30 degC by liquid scintillation counting method in presence of [gamma-32P]-ATP
[15] = Reduction of FN1 mRNA expression in crohn's disease patient isolated ISEMF at 1 uM by RT-PCR analysis; type: functional; settings: Homo sapiens; summary of the method: as §3
[16] = Reduction of TIMP1 mRNA expression in crohn's disease patient isolated ISEMF at 1 uM by RT-PCR analysis; type: functional; settings: Homo sapiens; summary of the method: as §3
[17] = biological target: Vascular endothelial growth factor receptor 2 (Homo sapiens) (UniProt P35968); experiment: Inhibition of human KDR using […] as substrate at 1 uM measured after 20 mins at 30 degC by liquid scintillation counting method in presence of [gamma-32P]-ATP
[18] = Reduction of TIMP1 mRNA expression in human HSC cells at 1 uM by RT-PCR analysis; type: functional, cell-based; summary of the method: as §3
[19] = biological target: T1, MAP kinase p38 (Homo sapiens); experiment: Inhibition of p38 MAPK phosphorylation in human HSC cells at 1 uM after 4 hrs by western blotting analysis; type: cell-based; summary of the method: as §4
[20] = Cytotoxicity against human HSC cells assessed as cell viability at 1 uM after 72 hrs by MTT assay; type: cell-based; summary of the method: as §2
[21] = Reduction of TIMP1 mRNA expression in healthy human ISEMF at 1 uM by RT-PCR analysis; type: functional; summary of the method: as §3
[22] = Reduction of COL1A1 mRNA expression in healthy human ISEMF at 1 uM by RT-PCR analysis; type: functional; summary of the method: as §3
[23] = Reduction of COL1A1 mRNA expression in healthy human HSC cells at 1 uM by RT-PCR analysis; type: functional, cell-based; summary of the method: as §3
[24] = Reduction of COL1A1 mRNA expression in crohn's disease patient isolated ISEMF at 1 uM by RT-PCR analysis; type: functional; settings: Homo sapiens; summary of the method: as §3

Sequence of Proto-oncogene tyrosine-protein kinase Src (Homo sapiens) (P12931 2-536 limits assumed): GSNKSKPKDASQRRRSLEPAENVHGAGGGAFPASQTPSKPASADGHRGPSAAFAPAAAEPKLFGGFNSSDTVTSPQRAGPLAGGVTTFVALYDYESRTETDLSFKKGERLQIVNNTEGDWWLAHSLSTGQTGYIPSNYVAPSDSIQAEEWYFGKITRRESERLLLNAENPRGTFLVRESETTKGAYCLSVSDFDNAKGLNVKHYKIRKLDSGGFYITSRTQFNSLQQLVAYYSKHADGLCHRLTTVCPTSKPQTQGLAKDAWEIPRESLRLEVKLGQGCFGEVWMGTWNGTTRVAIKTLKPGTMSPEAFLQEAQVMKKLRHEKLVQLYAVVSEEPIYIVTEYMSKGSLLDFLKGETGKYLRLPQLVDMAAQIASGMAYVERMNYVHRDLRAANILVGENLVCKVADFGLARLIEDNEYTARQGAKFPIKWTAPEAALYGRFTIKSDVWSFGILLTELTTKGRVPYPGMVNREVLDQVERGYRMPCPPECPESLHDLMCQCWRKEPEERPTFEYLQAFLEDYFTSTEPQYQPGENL
Sequence of Platelet-derived growth factor receptor beta (Homo sapiens) (P09619 whole entry): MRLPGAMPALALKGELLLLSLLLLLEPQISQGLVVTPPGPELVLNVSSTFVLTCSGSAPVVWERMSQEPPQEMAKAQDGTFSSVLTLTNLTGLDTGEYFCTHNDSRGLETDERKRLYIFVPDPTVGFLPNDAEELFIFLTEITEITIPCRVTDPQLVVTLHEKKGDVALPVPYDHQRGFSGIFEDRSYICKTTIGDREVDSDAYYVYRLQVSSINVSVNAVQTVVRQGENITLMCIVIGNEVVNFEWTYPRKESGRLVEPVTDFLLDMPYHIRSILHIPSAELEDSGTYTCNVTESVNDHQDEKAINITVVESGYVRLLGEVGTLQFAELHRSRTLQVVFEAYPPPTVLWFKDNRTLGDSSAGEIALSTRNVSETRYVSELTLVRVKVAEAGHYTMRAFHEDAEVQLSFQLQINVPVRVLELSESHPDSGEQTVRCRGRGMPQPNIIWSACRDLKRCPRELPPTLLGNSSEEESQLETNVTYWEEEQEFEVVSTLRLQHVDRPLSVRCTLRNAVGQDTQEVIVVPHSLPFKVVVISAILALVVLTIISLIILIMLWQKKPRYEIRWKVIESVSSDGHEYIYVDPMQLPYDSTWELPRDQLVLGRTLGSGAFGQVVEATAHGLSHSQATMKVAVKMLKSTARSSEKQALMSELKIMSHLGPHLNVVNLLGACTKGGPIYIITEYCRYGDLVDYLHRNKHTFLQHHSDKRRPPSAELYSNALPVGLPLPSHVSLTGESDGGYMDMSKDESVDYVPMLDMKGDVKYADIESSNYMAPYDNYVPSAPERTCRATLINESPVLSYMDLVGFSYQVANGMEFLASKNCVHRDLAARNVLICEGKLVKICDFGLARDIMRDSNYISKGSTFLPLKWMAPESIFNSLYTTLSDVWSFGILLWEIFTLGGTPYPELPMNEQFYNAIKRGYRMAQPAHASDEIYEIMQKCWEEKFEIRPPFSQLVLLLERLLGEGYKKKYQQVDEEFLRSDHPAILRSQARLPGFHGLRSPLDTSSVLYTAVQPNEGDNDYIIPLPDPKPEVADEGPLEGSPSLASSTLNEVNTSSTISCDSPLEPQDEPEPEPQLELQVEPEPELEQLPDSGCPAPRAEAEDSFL
Sequence of Tyrosine-protein kinase ABL1 (Homo sapiens) (P00519 whole entry): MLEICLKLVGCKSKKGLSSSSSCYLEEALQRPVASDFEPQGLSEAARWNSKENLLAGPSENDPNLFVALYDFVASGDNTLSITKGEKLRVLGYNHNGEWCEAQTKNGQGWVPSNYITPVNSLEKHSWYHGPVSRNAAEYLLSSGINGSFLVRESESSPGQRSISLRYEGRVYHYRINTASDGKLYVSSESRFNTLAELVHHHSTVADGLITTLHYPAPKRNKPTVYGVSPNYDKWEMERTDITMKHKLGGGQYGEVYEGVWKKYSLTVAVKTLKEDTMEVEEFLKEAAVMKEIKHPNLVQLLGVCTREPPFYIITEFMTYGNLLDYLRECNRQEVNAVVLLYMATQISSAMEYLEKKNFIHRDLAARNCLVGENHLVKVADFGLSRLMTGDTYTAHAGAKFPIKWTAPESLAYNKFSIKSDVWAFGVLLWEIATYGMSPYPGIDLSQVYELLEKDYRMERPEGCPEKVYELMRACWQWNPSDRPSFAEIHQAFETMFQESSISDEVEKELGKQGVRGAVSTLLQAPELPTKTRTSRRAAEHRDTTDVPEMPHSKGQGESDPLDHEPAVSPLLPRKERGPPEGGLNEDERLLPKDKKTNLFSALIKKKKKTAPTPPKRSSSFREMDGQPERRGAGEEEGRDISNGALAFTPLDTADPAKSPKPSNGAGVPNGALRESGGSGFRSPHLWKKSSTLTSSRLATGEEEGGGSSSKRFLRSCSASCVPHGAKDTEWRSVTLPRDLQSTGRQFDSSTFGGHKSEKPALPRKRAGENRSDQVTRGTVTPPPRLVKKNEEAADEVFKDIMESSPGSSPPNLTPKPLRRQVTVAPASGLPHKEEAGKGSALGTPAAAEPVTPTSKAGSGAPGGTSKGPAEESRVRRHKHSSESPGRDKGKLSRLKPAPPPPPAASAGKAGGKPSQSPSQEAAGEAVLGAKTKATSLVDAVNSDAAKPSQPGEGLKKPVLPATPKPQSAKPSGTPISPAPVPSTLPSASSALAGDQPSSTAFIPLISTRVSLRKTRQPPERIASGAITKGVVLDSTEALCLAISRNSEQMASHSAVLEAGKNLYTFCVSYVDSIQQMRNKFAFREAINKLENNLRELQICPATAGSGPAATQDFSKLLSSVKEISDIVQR
Sequence of Vascular endothelial growth factor receptor 2 (Homo sapiens) (P35968 whole entry): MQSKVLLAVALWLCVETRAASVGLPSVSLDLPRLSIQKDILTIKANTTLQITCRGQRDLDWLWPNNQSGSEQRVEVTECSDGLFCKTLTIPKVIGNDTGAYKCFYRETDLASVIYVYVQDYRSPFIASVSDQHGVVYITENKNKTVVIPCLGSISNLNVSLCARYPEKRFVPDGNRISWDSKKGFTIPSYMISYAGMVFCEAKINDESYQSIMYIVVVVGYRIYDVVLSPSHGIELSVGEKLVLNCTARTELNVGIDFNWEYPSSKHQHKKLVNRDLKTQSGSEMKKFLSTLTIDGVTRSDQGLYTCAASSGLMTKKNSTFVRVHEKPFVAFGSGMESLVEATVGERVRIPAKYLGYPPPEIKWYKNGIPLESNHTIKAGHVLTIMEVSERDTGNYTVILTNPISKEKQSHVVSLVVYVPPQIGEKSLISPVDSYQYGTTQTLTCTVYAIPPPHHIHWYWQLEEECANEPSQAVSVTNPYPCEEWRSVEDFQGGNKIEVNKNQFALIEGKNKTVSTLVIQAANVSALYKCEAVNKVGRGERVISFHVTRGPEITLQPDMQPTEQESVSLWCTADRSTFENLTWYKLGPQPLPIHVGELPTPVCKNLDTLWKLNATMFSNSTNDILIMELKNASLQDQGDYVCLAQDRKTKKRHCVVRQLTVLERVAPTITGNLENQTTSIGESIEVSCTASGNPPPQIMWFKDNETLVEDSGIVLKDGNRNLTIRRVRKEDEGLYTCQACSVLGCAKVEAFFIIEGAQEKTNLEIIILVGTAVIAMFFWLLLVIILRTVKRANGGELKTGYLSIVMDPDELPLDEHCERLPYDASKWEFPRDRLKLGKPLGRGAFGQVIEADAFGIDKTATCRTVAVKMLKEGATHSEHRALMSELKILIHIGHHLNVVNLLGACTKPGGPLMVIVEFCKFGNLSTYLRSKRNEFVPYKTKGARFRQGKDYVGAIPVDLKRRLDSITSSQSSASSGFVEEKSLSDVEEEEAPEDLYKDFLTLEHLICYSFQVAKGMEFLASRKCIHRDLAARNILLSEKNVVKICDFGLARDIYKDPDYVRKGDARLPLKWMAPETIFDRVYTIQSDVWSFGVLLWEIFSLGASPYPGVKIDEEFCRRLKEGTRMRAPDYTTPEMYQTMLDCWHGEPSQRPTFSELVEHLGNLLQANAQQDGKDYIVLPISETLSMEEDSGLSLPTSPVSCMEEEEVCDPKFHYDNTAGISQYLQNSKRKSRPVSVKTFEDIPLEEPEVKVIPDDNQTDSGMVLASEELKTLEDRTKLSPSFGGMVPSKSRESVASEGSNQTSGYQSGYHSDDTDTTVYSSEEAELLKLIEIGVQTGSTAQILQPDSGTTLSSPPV
Sequence of Fibroblast growth factor receptor 1 (Homo sapiens) (P11362 22-822 limits assumed): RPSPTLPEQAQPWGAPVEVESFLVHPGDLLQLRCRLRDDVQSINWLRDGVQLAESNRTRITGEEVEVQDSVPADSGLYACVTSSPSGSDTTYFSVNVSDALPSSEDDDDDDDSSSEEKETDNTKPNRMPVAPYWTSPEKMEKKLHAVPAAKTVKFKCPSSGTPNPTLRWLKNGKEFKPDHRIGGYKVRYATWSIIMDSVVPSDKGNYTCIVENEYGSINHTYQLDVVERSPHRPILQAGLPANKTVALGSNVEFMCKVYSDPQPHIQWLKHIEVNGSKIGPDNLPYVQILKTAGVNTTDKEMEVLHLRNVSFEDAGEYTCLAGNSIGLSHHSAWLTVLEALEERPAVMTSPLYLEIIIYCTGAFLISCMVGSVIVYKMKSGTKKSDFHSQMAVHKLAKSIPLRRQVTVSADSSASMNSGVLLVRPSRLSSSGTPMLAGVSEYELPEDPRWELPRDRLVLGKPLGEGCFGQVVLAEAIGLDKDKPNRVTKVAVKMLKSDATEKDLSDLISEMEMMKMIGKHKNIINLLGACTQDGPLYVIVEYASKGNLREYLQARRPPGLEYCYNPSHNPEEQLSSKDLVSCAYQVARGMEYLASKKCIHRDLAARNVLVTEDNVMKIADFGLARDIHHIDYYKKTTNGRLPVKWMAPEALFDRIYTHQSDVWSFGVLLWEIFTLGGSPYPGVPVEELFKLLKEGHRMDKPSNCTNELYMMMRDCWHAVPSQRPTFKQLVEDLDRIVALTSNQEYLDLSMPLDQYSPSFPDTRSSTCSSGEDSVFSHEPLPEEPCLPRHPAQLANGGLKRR

Compound | Activity [1] | Activity [2] | inhibition [3] [%] | Activity [5] | inhibition [6] | Activity [7] | inhibition [8] [%] | inhibition [9] [%] | inhibition [10] [%] | inhibition [11] [%] | Activity [13] | inhibition [14] [%] | inhibition [17] [%] | inhibition [19] | Activity [20] | further results
COc1cc2ncn(Cc3cccnc3Br)c(=O)c2cc1OC | Active | Non-toxic | 25 | Active | Active | Non-toxic | 3 | 37 | 0 | 30 | Active | 13 | 24 | Active | Non-toxic | Activity [4]: Active; Activity [12]: inactive; Activity [15]: Active; Activity [16]: Active; Activity [18]: Active; Activity [21]: inactive
COc1cc2ncn(CC(O)c3ccc(Br)cc3)c(=O)c2cc1OC (centres undefined) | Active | Non-toxic | 5 | Active | Active | Non-toxic | 0 | 0 | 0 | 33 | Active | 8 | 44 | Active | Non-toxic | Activity [22]: Active; Activity [23]: Active; Activity [24]: Active
